Bioassay records (PubChem BioAssay)
Most compounds without a hit are left out; they make up all but 2.6% or so of the library.
miR122 inh = inhibitors of miR-122 in Huh7 cells. Huh7 miR-122 Renilla luciferase sensor, 48 h; neutral wells = 0, positive control = 100. activation (reporter increase), % at 12.5 µM. 340,000 tested, 0.3% active. AID 602342;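 active = mean replicate activation score at least 90 and every replicate individually at or above 90; inconclusive = only one of the two criteria met; inactive = neither criterion met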;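 also: higher luciferase means less miR-122 activity so hits act as miR-122 inhibitors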
Env fusion inh = HIV envelope-mediated fusion inhibition. 360,000 tested, 1.1% active. AID 651610. inhibition, % at 12.3 µM. HeLa-JRFL Env/CEM21 cell fusion, luciferase;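 active = mean replicate inhibition score of at least 50 and every replicate individually at or above 50; inconclusive = only one of the two criteria met; inactive = mean below 50 and not all replicates reaching 50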;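 also: 0% = plate neutral controls and 100% = maraviroc near 300 nM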
S100A4 inh HTS = S100A4-myosin IIA interaction inhibition; P26447; S100A4/TAMRA-MyoIIA peptide fluorescence polarization; inhibition, % at 10.7 µM; 360,000 tested, 0.14% active; AID 652163;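 active = mean inhibition of at least 70% across replicates, with every replicate also reaching that level; inconclusive = mean inhibition reaches 70% but some replicates fall short; inactive = mean inhibition below 70%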
Target sequence (P26447 whole entry, looked up): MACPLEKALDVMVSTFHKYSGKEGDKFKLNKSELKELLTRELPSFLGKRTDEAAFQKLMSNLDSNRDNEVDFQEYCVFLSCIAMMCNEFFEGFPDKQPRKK
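incubation = readout 5 min after mixing, signal stable up to 60 min | system = S100A4 monomer protein | buffer or medium = HEPES pH 7.2 with CaCl2, KCl, NaCl, DTT, Triton | benchmarks = neutral control DMSO, positive control TFP | also added = fluorescent myosin IIA peptide, 5 nM | compound dosing = one concentration per compound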
rRNA inh HTS = selective bacterial rRNA inhibition in E. coli; GFP signal change (wild-type ribosome), % (no concentration beside the values); E. coli WT GFP vs humanized-ribosome RFP mutants, fluorescence, 24 h; hits give low values; DMSO median 0, no signal -100; 350,000 tested, 1.6% active;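 active = significant combined selectivity score with lowered wild-type GFP, culture density cut under 30%, mutant RFP and density less affected; inactive = any of these conditions unmet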
Vif inh = blocks HIV Vif function. HEK293T cells, Vif self-association by quenched fluorescence, imaging, 24 h. 340,000 tested, 0.35% active. inhibition, % at 7.49 µM. AID 602346; in the data active = inhibition above about 50%, passing the limit was not always enough; inconclusive = no clear call, values can overlap the other calls; inactive = below about 31%
FN deposit inh = fibronectin deposition inhibition; AH1F fibroblasts, Alexa488-fibronectin deposition fluorescence, overnight; inhibition, % at 12.6 µM; 350,000 tested, 0.086% active; AID 743247;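 active = mean inhibition across replicates of 30% or more, regardless of how many single replicates reach that level; inconclusive = mean under 30% yet at least half of replicates reach 30%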;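 also: positive control wells lacked labelled fibronectin entirely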
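test system = AH1F fibroblasts assembling fluorescent fibronectin matrix | quantity = 10000 AH1F cells per well | buffer or medium = DMEM plus 2% serum, read in PBS | doses = single dose, pinned | incubation = 1 h cell attachment, overnight exposure to compound and label | detection = fluorescence at 485 nm excitation, 525 nm emission | read-out basis = inhibition from reduced deposited-fibronectin fluorescence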
* hit, by the source's call; ? = inconclusive; . = no result shown; + = active, no number; [ ] = another dose, or the depositor's remark.

SMILES | miR122 inh | Env fusion inh | S100A4 inh HTS | rRNA inh HTS | Vif inh | FN deposit inh
O=C(Nc1nc2c(s1)CCc1ccccc1-2)c1ccco1 | 98.2* | -103.7 | . | . | -25.8 | .
Cc1noc(C)c1S(=O)(=O)N(C)C[C@H]1Oc2ccc(NC(=O)Cc3cn(C)c4ccccc34)cc2C(=O)N([C@H](C)CO)C[C@@H]1C | . | . | . | -6.2 | . | 8.7
CCc1ccc(-c2nc(CSCC(=O)N3CCN(c4ccccn4)CC3)c(C)o2)cc1 | -15.6 | 85.6* | . | . | -3.7 | -0.7
COc1ccc(CNc2ncnc3cc(OC)c(OC)cc23)cc1OC | . | 10.4 | 3.4 | -16.9* | -9.4 | .
C[C@@H]1CN([C@H](C)CO)C(=O)Cc2cc(NC(=O)Nc3ccc(C(F)(F)F)cc3)ccc2O[C@@H]1CN(C)C(=O)Nc1cccc2ccccc12 | 112.2*[16.7 µM] | 12.5[16.7 µM] | -3.1 | -1.3 | . | .
Cc1ccc(S(=O)(=O)/N=C(/Nc2c(C)cccc2C)c2ccccc2)cc1 | 19.0 | 7.1 | -4.7 | -35.7* | 2.7 | -4.9
O=C(Cc1cccc2ccccc12)Nc1ccccc1 | . | 7.4 | -3.2 | 4.0 | -11.9 | -5.0
COc1ccc(S(=O)(=O)N(C)C[C@@H]2Oc3ccc(NC(=O)Nc4ccc5c(c4)OCO5)cc3CC(=O)N([C@@H](C)CO)C[C@H]2C)cc1 | -7.4[16.7 µM] | 32.8[16.7 µM] | -16.5 | -2.0 | . | .
CN(C)c1ccc(CNC(=O)C2(C)Cc3c(-c4ccc5c(c4)OCO5)ccnc3O2)cc1 (stereo unspecified) | 1.7 | -21.0 | -6.1 | -14.9* | 8.2 | 5.6
Cc1cc(C)c(OCC(=O)Nc2ccc3c(c2)OCO3)cc1C | 6.2 | -60.8 | . | . | 67.5* | -1.5
Cc1cccc([C@@H]2[C@@H]3C(=O)N(Cc4ccccc4)C(=O)[C@@H]3[C@]3(CC(C)C)C(=O)N(c4cccc(Br)c4)C(=O)N23)c1 | -5.8 | . | . | . | -11.7 | .
Oc1ccc(Cl)cc1-c1cc(C(F)(F)C(F)F)nc(-c2ccccc2)n1 | . | 66.5* | . | . | -4.6 | .
CCCN(CCC)C(=O)CSc1nc2ccccc2c(=O)n1C1CCCC1 | 13.3 | 65.2* | . | . | -21.2 | -5.6
COc1ccc2[nH]c(=O)c(CN(CCO)S(=O)(=O)c3ccc(C)cc3)cc2c1 | . | 12.2 | -2.3 | -23.6* | 16.9 | 8.5
O=C(NCc1ccccc1C(F)(F)F)c1cccc2c1C(=O)c1ccc(N3CCC(N4CCCCC4)CC3)cc1S2(=O)=O | -27.1 | -3.1 | -2.2 | -3.8 | 75.1* | .
O=C(CC(F)(F)F)N1C[C@@H]2[C@H](c3ccccc31)[C@@H](CO)N2CC1CCOCC1 | 14.3[16.7 µM] | . | 90.1* | 1.4 | . | 0.2
O=C(Nc1ccccc1N1CCCCC1)c1ccc(F)cc1 | -2.2 | . | . | . | -4.9 | .
Cc1ccc2nc(Cl)c3cc(C(=O)N(CCN(C)C)Cc4ccco4)sc3c2c1 | -20.1 | 8.4 | -9.0 | -15.9 | -2.7 | 4.1
COc1ccc(C2=NN3C(C2)c2ccccc2OC3c2cccs2)cc1 (stereo unspecified) | . | -79.3 | -17.9 | -36.1 | 3.3 | 0.2
CC(=O)Nc1ccc(NS(=O)(=O)c2ccc(-c3cnc(C4CC4)o3)cc2)cc1 | -4.6 | -6.6 | 3.9 | -20.5 | -4.1 | -13.2
COc1ccc(CNC(=O)NCCc2c[nH]c3ccccc23)cc1 | -30.5 | -19.3 | 5.9 | -4.7 | 8.3 | -3.1
CNC(=O)C(=O)Nc1ccc2c(c1)N(S(=O)(=O)c1cccs1)CCC2 | . | -14.1 | -1.0 | -1.7 | . | -0.4
O=C(N[C@@H]1CC[C@H](CC(=O)N2CCc3ccccc3C2)O[C@@H]1CO)C1CCOCC1 | -3.0[16.7 µM] | -11.8[16.7 µM] | 11.4 | 1.1 | . | -8.7
Cc1ccc2nc(SCC(=O)c3ccc(O)cc3O)[nH]c2c1 | 8.6 | -40.5 | -0.7 | -22.6* | -1.9 | 4.3
O=C(Cn1c2[n+](c3ccc(C(F)(F)F)cc31)CCCCC2)c1ccc2c(c1)OCCO2 | . | 5.9 | -2.0 | -37.8* | -2.8 | -2.3
SMILES | miR122 inh | Env fusion inh | S100A4 inh HTS | rRNA inh HTS | Vif inh | FN deposit inh
COc1ccc2c3c(n(C)c2c1)[C@H](CO)N(C(=O)NC(C)C)CC31CN(CC2CC2)C1 | . | . | -4.0 | 4.8 | . | .
S=C(Nc1ccc(Cl)c(Cl)c1)NC1CCCCC1 | 159.2* | . | -24.7 | -57.6 | -21.1 | .
Cc1cc(C)c(NC(=O)CN(C)CC(=O)Nc2cccc(S(=O)(=O)N(C)c3ccccc3)c2)c(C)c1 | -4.1 | . | -2.4 | -9.8 | . | 3.5
COc1ccc(S(=O)(=O)N[C@H]2C=C[C@@H](CC(=O)N3CCN(c4ccccc4)CC3)O[C@H]2CO)cc1 | . | -4.3[16.7 µM] | -10.4 | 0.5 | . | .
O=C(COc1ccccc1)Nc1nnc(-c2ccco2)o1 | -4.4 | -4.6 | -2.3 | 23.1 | 6.1 | 1.7
CC(=O)CSc1nc(N)c(C#N)c(-c2cccs2)c1C#N | 6.7 | -52.5 | . | . | -18.6 | .
CO[C@H]1O[C@H](CO)[C@@H](OC(=O)Nc2ccccc2-c2ccccc2)[C@H](OC(=O)Nc2ccccc2-c2ccccc2)[C@@H]1OC(=O)Nc1ccccc1-c1ccccc1 | . | 15.8[16.7 µM] | 9.8 | . | . | .
O=S(=O)(c1ccc(F)cc1)N1CC[C@@H]2[C@H](CO)Nc3ccc(-c4ccc(F)cc4)cc3[C@@H]21 | -8.6[16.7 µM] | . | . | -3.3 | . | -5.7
COc1ccccc1-c1cn(CC[C@H]2CC[C@@H](NC(=O)C3CCCC3)[C@@H](CO)O2)nn1 | . | . | 4.5 | -3.9 | . | -1.6
COc1ccc(S(=O)(=O)N2CCCCCC2)cc1NC(=O)CN(C)Cc1ccc2c(c1)OCO2 | 46.1 | 58.2* | 0.8 | -9.6 | -32.2 | 14.7
O=C1NCCOCc2cn(nn2)CC[C@H]1Cc1ccccc1 | . | . | . | 3.2 | . | -1.2
COc1cccc(S(=O)(=O)N(C)C[C@H]2Oc3cc(C#CCC(C)C)ccc3S(=O)(=O)N([C@H](C)CO)C[C@H]2C)c1 | 39.6[16.7 µM] | 72.9*[16.7 µM] | 5.5 | -1.9 | . | -6.4
COCC(=O)N(C)C[C@@H]1Oc2ncc(C#CC(C)(C)O)cc2C(=O)N([C@H](C)CO)C[C@H]1C | -1.2[16.7 µM] | 23.2[16.7 µM] | -1.0 | -0.7 | . | -8.8
COc1cc(/C=C(\C#N)C(=O)N2CCc3ccccc32)ccc1O | -1.6 | 14.5 | -6.5 | -32.8* | -3.1 | -1.6
O=C(CNC(=O)c1ccncc1)N/N=C/c1ccccn1 | . | -14.3 | 5.0 | -0.6 | 58.7* | .
C[C@H]1CN([C@@H](C)CO)S(=O)(=O)c2ccc(-c3ccncc3)cc2O[C@@H]1CN(C)Cc1ccc(Oc2ccccc2)cc1 | 55.5[16.7 µM] | 33.4[16.7 µM] | 5.6 | -0.2 | . | -8.3
NC(=O)CC(NC(=O)c1ccc(Br)cc1)c1ccc(N2CCC(Cc3ccccc3)CC2)c([N+](=O)[O-])c1 (stereo unspecified) | 4.4 | 22.2 | -1.7 | 13.0 | -3.3 | -5.0
COc1ccc(S(=O)(=O)N[C@H]2CC[C@H](CC(=O)NCCc3ccccc3)O[C@@H]2CO)cc1 | . | -6.0[16.7 µM] | 10.8 | -0.1 | . | 3.2
Cc1ccc(-c2cc(C(=O)NCCCn3ccnc3)c3ccccc3n2)s1 | 123.3* | 15.9 | -5.6 | . | -0.5 | 6.0
CN(C)CCn1c(=O)n(-c2cccc(Cl)c2)c(=O)c2c3c(sc21)CCCCC3 | . | 130.1* | -4.1 | -3.9 | 2.7 | -1.3
COC(=O)N1C(=O)[C@@](c2ccc(OC)cc2)(C(C)C)N1C(=O)OC | -4.7 | . | 1.4 | 7.0 | 10.6 | .
O=C(Nc1ccccc1)N[C@H]1CC[C@@H](CCNS(=O)(=O)c2cccc(F)c2)O[C@@H]1CO | . | 20.7[16.7 µM] | 8.8 | -2.9 | . | .
